Measurements from paper PMC3949619 (Bioorganic & medicinal chemistry, 2013).
pIC50: −log10 of the molar value.

How the values were obtained:
[1] = system: d(TTAGGG)4 quadruplex DNA; experiment: UV melting of quadruplex DNA; assay type: binding, human; conditions: range over 50 and 150 mM K+ and over the compounds named together
Method in brief: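 d(TTAGGG)4 at 5 μM strand, annealed at 90 °C for 5 min and slowly cooled over 4 h; test compound 20 μM. Buffer: 10 mM potassium phosphate, pH 7.5, plus KCl at 32 mM (50 mM K+) or 132 mM (150 mM K+). Absorbance read at 295 nm in 0.5 °C steps with 1 min equilibration. Ttran taken from the first-derivative minimum. ΔTtran is the shift against DNA alone, ±1.0 °C.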

[2] = qualitative statement of the introduction; no reference given; cited from earlier work
[3] = in vivo; cited from earlier work
[4] = system: KBV-1 (overexpresses the efflux transporter MDR1); experiment: MTT-microtiter plate tetrazolinium cytotoxicity assay; assay type: cell-based, human; conditions: inferred from cytotoxicity in KBV-1 versus parent KB3-1
[5] = system: KBH5.0 (overexpresses BCRP); experiment: as above; assay type: cell-based, human; conditions: inferred from cytotoxicity in KBH5.0 versus parent KB3-1
[6] = system: KB3-1; conditions: read-out: IC50 against KB3-1 cells; range for compounds 1 and 2 together; cited from earlier work
[7] = system: human breast cancer xenograft (MDA-MB-435); conditions: MDA-MB-435 human breast cancer xenograft, athymic nude mice; cited from earlier work

Structure (SMILES)	ΔTtran of quadruplex DNA (range given) [1]	substrate for MDR1 efflux transporter [4]	substrate for BCRP efflux transporter [5]	further results
O=C1N[C@@H](Cc2ccccc2)C(=O)NCc2coc(n2)-c2coc(n2)-c2cccc(c2)-c2cccc(c2)-c2nc(co2)-c2nc1co2 [Compound 18]	1.1–2.8 °C	–	–	–
CC(C)[C@@H]1NC(=O)c2coc(n2)-c2coc(n2)-c2coc(n2)C/C=C/c2coc(n2)-c2coc(n2)-c2coc1n2 [METV]	–	–	–	aqueous solubility [2]: poor aqueous solubility
CC(C)[C@@H]1NC(=O)c2coc(n2)-c2coc(n2)-c2coc(n2)[C@H](CCN(C)C)NC(=O)c2coc(n2)-c2coc(n2)-c2coc1n2 [YAK-1-161]	–	–	–	well tolerated dose levels [3]: ≤ 45 mg/kg
CC(C)[C@@H]1NC(=O)c2coc(n2)-c2coc(n2)-c2cccc(c2)-c2cccc(c2)-c2nc(co2)-c2nc(co2)CNC1=O [Compound 17]	4.1–6.4 °C	–	–	–
CC(C)[C@@H]1NC(=O)c2coc(n2)-c2coc(n2)-c2coc(n2)[C@H](C(C)C)NC(=O)c2coc(n2)-c2coc(n2)-c2coc1n2 [HXDV]	–	–	–	aqueous solubility [2]: poor aqueous solubility
CN(C)CC[C@@H]1NC(=O)c2coc(n2)-c2coc(n2)-c2cccc(c2)-c2cccc(c2)-c2nc(co2)-c2nc(co2)CNC1=O [Compound 21]	8.4–14.6 °C	substrates	substrates	–
NCC[C@@H]1NC(=O)c2coc(n2)-c2coc(n2)-c2cccc(c2)-c2cccc(c2)-c2nc(co2)-c2nc(co2)CNC1=O [Compound 20]	8.4–14.6 °C	substrates	substrates	–
CN(C)CCc1cc2cc(c1)CNC(=O)c1coc(n1)-c1coc(n1)-c1cccc(n1)-c1nc(co1)-c1nc(co1)C(=O)NC2 [Compound 2]	–	–	–	pIC50 [6]: 7.40 to 7.52; %T/C value [7]: 27.7%
O=C1CNC(=O)c2coc(n2)-c2coc(n2)-c2cccc(c2)-c2cccc(c2)-c2nc(co2)-c2nc(co2)CN1 [Compound 16]	4.1–6.4 °C	substrates	substrates	–
CC(C)(C)OC(=O)NCC[C@@H]1NC(=O)c2coc(n2)-c2coc(n2)-c2cccc(c2)-c2cccc(c2)-c2nc(co2)-c2nc(co2)CNC1=O [Compound 19]	1.1–2.8 °C	–	–	–
